The values that follow come from ChEMBL document CHEMBL1124103, “Potential antitumor agents. 56. "Minimal" DNA-intercalating ligands as antitumor drugs: phenylquinoline-8-carboxamides” (J Med Chem, 1988).

“And” between values parts separate entries of the source, which are not always exact repeats. Equal entries are not always repeated.

The subject of series [1] is Mus musculus. Kind of series: Optimal dose administered intraperitoneally on days 5,9 and 13 after intravenous inoculation of lewis lung carcinoma cells. Format: functional.
Series [2] concerns Nucleic Acid. Kind of series: Displacement of ethidium from poly(dA/T) or poly(dG/C)-DNA. It is filed as nucleic-acid assay. Put shortly: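 Association constants (M⁻¹) for binding to poly[d(AT)] and poly[d(GC)] measured by ethidium displacement, assuming ligand and ethidium compete for intercalation sites; reported as log K.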
The species entered for series [3] is Mus musculus. Kind of series: Percentage increase in lifespan of treated animals(at the optimal dose) compared to controls. Average lifespan of control animals was 17 days (Lewis lung carcinoma cells). Format: functional.
The test system of series [4] is L1210. Kind of series: Compound concentration that reduces cell growth of L1210 leukemia cultures to 50% of controls after 70h. Conditions: Mus musculus, L1210, 70 h. It is filed as functional, cell-based.
Series [5] deals with Mus musculus. Kind of series: Optimal dose administered intraperitoneally on days 1,5 and 9 after intraperitoneal inoculation of P388 leukemia cells. Format: functional.
The species named for series [6] is Mus musculus. The series can be described thus: Percentage increase in lifespan of treated animals(at the optimal dose) compared to controls. Average lifespan of control animals was 11 days (P388). Format: functional.
Series [7] in a line: Ionization constant of chromophore measured by UV spectroscopy in 20% dimethylformamide. Format: physicochemical. Put shortly: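 Chromophore pKa measured by UV spectroscopy in 20% dimethylformamide.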
The test system of series [8] is Mus musculus. The series can be described thus: Percentage increase in lifespan of treated animals(at 100 mg/kg optimal dose) compared to controls. Average lifespan of control animals was 17 days (Lewis lung carcinoma cells).

`CN(C)CCNC(=O)c1cccc2cc(-c3ccccc3)cnc12`: the OD in series [1] and in series [5] was 100 mg/kg in each case. The Log K in series [2] was 5.68 and 5.7. Moreover, the ILS max is recorded as <40% in series [3] and 27% in series [6]. The IC50 (in general, the concentration at which inhibition is half-maximal) in series [4] is 2600 nM. Further, the pKa (in general, the negative logarithm of the acid dissociation constant) in series [7] was 2.58.
For `CN(C)CCNC(=O)c1cccc2c(-c3ccccc3)ccnc12`, in series [2], the Log K was 4.73 and 4.77. The same compound had an IC50 in series [4] of 14700 nM. In series [5], the OD was 150 mg/kg. Also, the ILS max in series [6] is recorded as <20%. This compound also had a pKa in series [7] of 3.04.
As for `CN(C)CCNC(=O)c1ccc(-c2ccccc2)c2cccnc12`, in series [2], the Log K is 4.74 and 4.79. This compound had a half-inhibitory concentration (IC50) in series [4] of 13700 nM. The compound also registered an OD in series [5] of 100 mg/kg. Besides, the ILS max in series [6] is listed as <20%. Moreover, the pKa in series [7] came out at 3.13.
On to `CN(C)CCNC(=O)c1cccc2cc3ccccc3nc12`, for which the OD in series [1] was 100 mg/kg; in series [5] it was 66 mg/kg. In addition, the ILS max in series [6] was 91%.
As for `CN(C)CCNC(=O)c1cc(-c2ccccc2)cc2cccnc12`, the results for the OD in series [1] and in series [5] were 100 mg/kg and 65 mg/kg, respectively. Also, the Log K in series [2] is 6.12 and 5.96. Further, the ILSmax in series [3] worked out at 31; in series [6] it was 29. This compound yielded an IC50 in series [4] of 910 nM. In addition, the pKa in series [7] was found to be 2.93.
`CN(C)CCNC(=O)c1cccc2cccnc12`: the Log K in series [2] is 5.12 and 5.17. Moreover, in series [4], the IC50 was > 25000 nM. This compound also gave an OD in series [5] of 100 mg/kg. The ILS max in series [6] was <20%.
Consider `CN(C)CCNC(=O)c1cccc2ccc(-c3ccccc3)nc12`, for which the OD in series [1] and in series [5] was 100 mg/kg each time. In series [2], the Log K is 5.97 and 5.92. Moreover, in series [4], the IC50 is 1300 nM. The ILS max came to 70% in series [8] and 91% in series [6]. In series [7], the pKa is 2.75.
